These results are taken from ChEMBL document CHEMBL4382247, “A novel series of napabucasin derivatives as orally active inhibitors of signal transducer and activator of transcription 3 (STAT3)” (Eur J Med Chem, 2019).

The nature of series [1]: Toxicity in BALB/c mouse implanted with mouse CT26 cells assessed as effect on kidney morphology by measuring edema at 50 mg/kg, po administered once daily by H and E staining based histopathological analysis. The following applies: in vivo. Type of series: organism-based. A digest of the protocol:
(§1)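 CT-26 subcutaneous flank tumour model in male BALB/c mice, five per group, dosed orally at 50mg/kg daily in 5% NMP/95% PEG 400 versus vehicle. After treatment, heart, liver, spleen, lung and kidney collected, sectioned and stained with H&E for histological examination.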

Series [2] is described as follows: Aqueous solubility of the compound in water at 2 mg after 24 hrs by HPLC analysis. Type of series: physicochemical. A digest of the protocol:
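Aqueous solubility measured by HPLC against calibration standards at 15–125 µg/mL. Values are the mean of at least three determinations ± SD.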

Series [3] is described as follows: Toxicity in BALB/c mouse implanted with mouse CT26 cells assessed as behavioral alteration at 50 mg/kg, po administered once daily. In kind it is organism-based. Particulars: in vivo. A digest of the protocol: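 Mice bearing subcutaneous CT-26 tumours, five per group, given 50mg/kg orally each day in 5% NMP/PEG 400, with an equal-volume vehicle control group. Body weight and behaviour monitored over the treatment period.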

Another series relates to HepG2. The series is described as follows: Decrease in total STAT3 expression in human HepG2 cells at 400 nM after 24 hrs by DAPI staining based immunofluorescence microscopic analysis. Type of series: ADME, cell-based. The following applies: hepg2, 24 h, 0.4 µM. The gist of the method: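 HepG2 cells treated 24 h, stained with the same anti-total STAT3 antibody as the blots, nuclei counterstained with DAPI. Imaged on an inverted microscope with a 20× objective.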

A short description of series [4]: Toxicity in BALB/c mouse implanted with mouse CT26 cells assessed as effect on kidney morphology by measuring cell inflammation at 50 mg/kg, po administered once daily by H and E staining based histopathological analysis. Type of series: organism-based. Particulars: in vivo. A digest of the protocol: as §1
The subject of another series is CT26. The series is described as follows: Antiproliferative activity against mouse CT26 cells after 72 hrs by MTT assay. Type of series: functional, cell-based. Particulars: CT26, 72 h. A digest of the protocol: (§2)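 Cells seeded at 5 × 10^3 per well and cultured 24 h before compound addition at varied concentrations, then grown a further 72 h; 0.5% DMSO as solvent control. MTT (5mg/ml solution) added for 4 h, formazan dissolved in DMSO, absorbance read at 570nm. Each treatment in triplicate; Mean ± SD.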
For orientation: Tetrazolium dyes change colour on reduction, which living cells bring about.

Another series deals with HT-29. The series is described as follows: Antiproliferative activity against human HT-29 cells after 72 hrs by MTT assay. Particulars: HT-29, 72 h. Type of series: functional, cell-based. The gist of the method:
as §2

Series [5] is described as follows: Hepatotoxicity in BALB/c mouse implanted with mouse CT26 cells assessed as effect on liver morphology by measuring cell inflammation at 50 mg/kg, po administered once daily by H and E staining based histopathological analysis. In kind it is toxicity, organism-based. The following applies: in vivo. A digest of the protocol:
as §1

Series [6] is described as follows: Toxicity in BALB/c mouse implanted with mouse CT26 cells assessed as effect on lung morphology by measuring necrosis at 50 mg/kg, po administered once daily by H and E staining based histopathological analysis. Particulars: in vivo. In kind it is organism-based. The gist of the method: as §1
The target of series [7] is Signal transducer and activator of transcription 3 (Homo sapiens, UniProt P40763). In words: Inhibition of STAT3 phosphorylation at Y705 residue in human HepG2 cells at 400 nM after 24 to 48 hrs by sandwich-ELISA. Type of series: cell-based. The gist of the method: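 Cells treated 24 or 48 h. Whole-cell lysates made in lysis buffer with protease inhibitor cocktail. Total STAT3 and p-STAT3 Y705 measured by sandwich ELISA. Three repeats; groups compared with control by paired t-test; means ± S.D.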
Sequence of Signal transducer and activator of transcription 3 (P40763 whole entry): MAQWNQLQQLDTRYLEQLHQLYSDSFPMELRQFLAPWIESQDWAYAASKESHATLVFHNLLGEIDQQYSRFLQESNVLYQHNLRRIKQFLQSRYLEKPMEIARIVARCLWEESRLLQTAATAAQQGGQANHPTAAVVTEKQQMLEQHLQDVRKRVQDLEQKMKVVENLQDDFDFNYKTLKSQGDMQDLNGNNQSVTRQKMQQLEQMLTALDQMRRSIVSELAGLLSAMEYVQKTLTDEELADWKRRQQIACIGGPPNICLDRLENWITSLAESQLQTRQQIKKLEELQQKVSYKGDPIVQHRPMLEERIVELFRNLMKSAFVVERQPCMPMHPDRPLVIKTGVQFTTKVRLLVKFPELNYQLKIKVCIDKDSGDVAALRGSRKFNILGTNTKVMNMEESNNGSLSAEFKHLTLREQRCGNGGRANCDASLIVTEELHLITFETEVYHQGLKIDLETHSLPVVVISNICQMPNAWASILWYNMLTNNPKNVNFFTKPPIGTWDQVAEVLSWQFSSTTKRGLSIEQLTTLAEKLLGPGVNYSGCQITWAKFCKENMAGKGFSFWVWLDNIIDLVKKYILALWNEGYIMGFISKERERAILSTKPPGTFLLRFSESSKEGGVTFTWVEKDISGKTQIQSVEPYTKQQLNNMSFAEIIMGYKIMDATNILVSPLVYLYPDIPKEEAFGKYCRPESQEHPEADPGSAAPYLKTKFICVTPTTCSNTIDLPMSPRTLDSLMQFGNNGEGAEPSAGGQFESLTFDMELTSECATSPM
(In an ELISA, binding on a coated surface is turned into a signal by an enzyme label.)

Series [8] in a line: Toxicity in BALB/c mouse implanted with mouse CT26 cells assessed as effect on kidney morphology by measuring necrosis at 50 mg/kg, po administered once daily by H and E staining based histopathological analysis. The following applies: in vivo. Type of series: organism-based. The gist of the method: as §1
Series [9] is described as follows: Toxicity in BALB/c mouse implanted with mouse CT26 cells assessed as effect on spleen morphology by measuring necrosis at 50 mg/kg, po administered once daily by H and E staining based histopathological analysis. Type of series: organism-based. Particulars: in vivo. The gist of the method:
as §1

In a further series the test system is U-251. The series is described as follows: Potency index, ratio of napabucasin IC50 to test compound IC50 for human U251 cells. In kind it is functional.
Series [10] in a line: Hepatotoxicity in BALB/c mouse implanted with mouse CT26 cells assessed as effect on liver morphology by measuring edema at 50 mg/kg, po administered once daily by H and E staining based histopathological analysis. Type of series: toxicity, organism-based. Particulars: in vivo. A digest of the protocol: as §1
The nature of series [11]: Toxicity in BALB/c mouse implanted with mouse CT26 cells assessed as effect on spleen morphology by measuring edema at 50 mg/kg, po administered once daily by H and E staining based histopathological analysis. Type of series: organism-based. Particulars: in vivo. A digest of the protocol: as §1

Broadly, the solubility is the concentration that dissolves in the medium under given conditions. The term IC50 denotes the point on the concentration scale where inhibition reaches its midpoint.

Values after ≈ are worked out from the molar mass of the structure shown. Active and inactive are the calls of the source. No cut-off for these calls is given here. Some results are limits rather than exact numbers.

On to `O=C(NCCN1CCCCC1)c1cc2c(o1)C(=O)c1ccccc1C2=O`, for which the Activity entry in series [1] is listed as “Non-Toxic”; in [3], “Non-Toxic”; with HepG2, “Toxic”; in series [4], “Non-Toxic”; in series [5], “Non-Toxic”; in series [6] it was “Non-Toxic”. For the same molecule, the Activity result in [8], in [9], in [10] and in series [11] was “Non-Toxic” throughout. In series [2], this molecule returned a solubility at 24 h of 201 µM (≈ 70.8 µg/mL). For the same molecule, the IC50 in the series on CT26 was found to be 140 nM; in the series with HT-29 it was 70 nM. For the same molecule, the inhibition entry in series [7] was “Active”. In addition, the “Ratio IC50” value with U-251 was over 10.
